Experimental data published in ChEMBL document CHEMBL1151860, “Asymmetric synthesis and biological evaluation of Danshensu derivatives as anti-myocardial ischemia drug candidates” (Bioorg Med Chem, 2009).
Activity calls are given as the source filed them. The calls are words filed in the database; no cut-off is given here.

What was measured:
Rattus norvegicus [1] = species on record: Rattus norvegicus; test: Cytoprotective effect against hypoxia-induced Sprague-Dawley rat NRVM assessed as decrease in LDH leakage pretreated for 12 hrs before hypoxia induction at 1 umol/L relative to control; assay type: functional
How it was run: (§1)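 Neonatal rat ventricular myocytes were obtained by trypsin digestion, preplated for 2 h, then seeded at 1 × 10⁶ cells/ml in DMEM with 10% FBS, penicillin/streptomycin and 5-bromo-deoxyuridine at 37 °C, 5% CO₂. After 48 h they were given compound for 12 h, then 5 h hypoxia. Viability was read by MTT and damage by LDH leakage; means SE.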

Rattus norvegicus [2] = species on record: Rattus norvegicus; test: Cytoprotective effect against hypoxia-induced Sprague-Dawley rat NRVM assessed as increase in cell viability pretreated for 12 hrs before hypoxia induction at 1 umol/L measured after 5 hrs by MTT assay relative to control; assay type: functional; how it was run: as §1
[3] = Antiapoptotic activity against hypoxia-induced Sprague-Dawley rat NRVM assessed as decrease in bax protein level at 1 umol/l by Western blot analysis; assay type: functional
[4] = Antiapoptotic activity against hypoxia-induced morphological changes in Sprague-Dawley rat NRVM assessed as decrease in nuclear condensation at 1 umol/l by Heochst dye relative to hypoxia induced control; assay type: functional
How it was run: (§2)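 Cultured neonatal rat ventricular myocytes (trypsin-dissociated, 2 h preplating, DMEM/10% FBS with 5-bromo-deoxyuridine, 37 °C, 5% CO₂) were pretreated 12 h with compound after 48 h culture, then made hypoxic for 5 h. Nuclei were Hoechst-stained to score shrinkage and condensation.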

Rattus norvegicus [5] = species on record: Rattus norvegicus; test: Antioxidant activity against hypoxia-induced lipid peroxidation in Sprague-Dawley rat NRVM assessed as decrease in malondialdehyde content at 1 umol/l relative to hypoxia control; assay type: functional
[6] = Antiapoptotic activity against hypoxia-induced Sprague-Dawley rat NRVM assessed as decrease in caspase 3 mRNA level at 1 umol/l by RT-PCR; assay type: functional
[7] = Antiapoptotic activity against hypoxia-induced Sprague-Dawley rat NRVM assessed as decrease in bax mRNA level at 1 umol/l by RT-PCR; assay type: functional
[8] = Antiapoptotic activity against hypoxia-induced morphological changes in Sprague-Dawley rat NRVM assessed as decrease in nuclei shrunk at 1 umol/l by Heochst dye relative to hypoxia induced control; assay type: functional; how it was run: as §2
[9] = Antiapoptotic activity against hypoxia-induced Sprague-Dawley rat NRVM assessed as increase in bcl2 mRNA level at 1 umol/l by RT-PCR; assay type: functional
Rattus norvegicus [10] = species on record: Rattus norvegicus; test: Cytoprotective effect against hypoxia-induced Sprague-Dawley rat NRVM assessed as decrease in cellular damage pretreated for 12 hrs before hypoxia induction at 1 umol/L; assay type: functional
[11] = Antiapoptotic activity against hypoxia-induced Sprague-Dawley rat NRVM assessed as increase in bcl2 protein level at 1 umol/l by Western blot analysis; assay type: functional
How it was run: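 Myocytes were pretreated 12 h, then made hypoxic for 5 h and lysed at the end of hypoxia. Lysates were spun at 10,000 r/min for 10 min and protein quantified by BCA. Samples were transferred to PVDF and blocked 2 h at RT in TBS with 5% skim milk. For bcl-2, blots were probed 1 h at RT with rabbit anti-rat polyclonal antibody in TBS-T.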

Rattus norvegicus [12] = test: Cardioprotective effect in Sprague-Dawley rat myocardial infarction model assessed as decrease in serum LDH level at 15 to 60 mg/kg, ip treated 7 days before myocardial infarction surgery and after 2 days once daily; assay type: functional, organism-based
How it was run: (§3)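 Male Sprague-Dawley rats (230–250 g) were anaesthetised with chloral hydrate (60 mg/kg ip), intubated and ventilated, and the left coronary artery ligated; sham rats were not ligated. Drug at 15, 30 or 60 mg/kg ip was given once daily from 7 days before to 2 days after surgery. Serum LDH, CK, SOD and MDA were measured by diagnostic kit; means SE, n = 6, P < 0.05.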

Rattus norvegicus [13] = test: Cardioprotective effect in Sprague-Dawley rat myocardial infarction model assessed as decrease in infarct size at 60 mg/kg, ip treated 7 days before myocardial infarction surgery and after 2 days once daily by TTC staining; assay type: functional, organism-based; parameters: dose 60 mg/kg; settings: Myocardium
How it was run: (§4)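 Male Sprague-Dawley rats (230–250 g), anaesthetised with 7% chloral hydrate (60 mg/kg ip), intubated and ventilated; left coronary artery ligated (sham: no ligation). Five randomised groups: MI, sham, MI plus drug at 15, 30 or 60 mg/kg ip once daily. Hearts excised 2 days post-ligation, ventricles cut into five transverse slices, 1% TTC at 37 °C for 15 min; unstained area taken as infarct. Means SE.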

Rattus norvegicus [14] = test: Cardioprotective effect in Sprague-Dawley rat myocardial infarction model assessed as decrease in infarct size at 30 mg/kg, ip treated 7 days before myocardial infarction surgery and after 2 days once daily by TTC staining; assay type: functional, organism-based; parameters: dose 30 mg/kg; settings: Myocardium; how it was run: as §4
Rattus norvegicus [15] = test: Cardioprotective effect in Sprague-Dawley rat myocardial infarction model assessed as decrease in serum creatine kinase level at 15 to 60 mg/kg, ip treated 7 days before myocardial infarction surgery and after 2 days once daily; assay type: functional, organism-based; how it was run: as §3
Rattus norvegicus [16] = test: Cardioprotective effect in Sprague-Dawley rat myocardial infarction model assessed as decrease in infarct size at 15 mg/kg, ip treated 7 days before myocardial infarction surgery and after 2 days once daily by TTC staining; assay type: functional, organism-based; parameters: dose 15 mg/kg; settings: Myocardium; how it was run: as §4
Rattus norvegicus [17] = test: Cardioprotective effect in Sprague-Dawley rat myocardial infarction model assessed as decrease in serum malondialdehyde level at 15 to 60 mg/kg, ip treated 7 days before myocardial infarction surgery and after 2 days once daily; assay type: functional, organism-based; how it was run: as §3
Rattus norvegicus [18] = test: Cardioprotective effect in Sprague-Dawley rat myocardial infarction model assessed as increase in serum SOD level at 15 to 60 mg/kg, ip treated 7 days before myocardial infarction surgery and after 2 days once daily; assay type: functional, organism-based; how it was run: as §3

SMILES | Activity (Rattus norvegicus [1]) | Activity (Rattus norvegicus [2]) | Activity [3] | Activity [4] | Activity (Rattus norvegicus [5]) | Activity [6] | Activity [7] | Activity [8] | Activity [9] | Activity (Rattus norvegicus [10]) | Activity [11] | Activity (Rattus norvegicus [12]) | Activity (Rattus norvegicus [13]) | Activity (Rattus norvegicus [14]) | Activity (Rattus norvegicus [15]) | Activity (Rattus norvegicus [16]) | Activity (Rattus norvegicus [17]) | Activity (Rattus norvegicus [18])
COC(=O)C(Cc1ccc(OC(C)=O)c(OC(C)=O)c1)OC(C)=O (racemic) | Active | Active |  |  |  |  |  |  |  |  |  |  |  |  |  |  |  | 
COC(=O)[C@@H](Cc1ccc(OC(C)=O)c(OC(C)=O)c1)OC(C)=O | Active | Active | Active | Active | Active | Active | Active | Active | Active | Active | Active |  |  |  |  |  |  | 
COC(=O)[C@@H](Cc1ccc2c(c1)OCO2)OC(C)=O | Active | Active |  |  | Active |  |  |  |  | Active |  |  |  |  |  |  |  | 
CC(=O)O/C(=C\c1ccc(O)c(O)c1)C(=O)O | Active | Active | Active | Active | Active | Active | Active | Active | Active |  | Active | Active | Active | inactive | Active | inactive | Active | Active
COC(=O)C(Cc1ccc2c(c1)OCO2)OC(C)=O (racemic) | Active | Active |  |  |  |  |  |  |  |  |  |  |  |  |  |  |  | 
